Reference: ChEMBL document CHEMBL3872262, “Synthesis of novel C4-benzazole naphthalimide derivatives with potent anti-tumor properties against murine melanoma” (Bioorg Med Chem, 2017)
The source made the active and inactive calls. The calls are words filed in the database; no cut-off is given here.

Key:
[1] = Cytotoxicity against mouse B16F10 cells measured after 2 days by MTS assay; conditions: B16-F10, 48 h
Homo sapiens [2] = species on record: Homo sapiens; assay: Inhibition of topoisomerase 2 (unknown origin) assessed as DNA intercalation at 10 uM using supercoiled pHOT-1 DNA as substrate measured after 30 mins by agarose gel electrophoresis
Method in brief: (§1)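 Topoisomerase II drug screening kit. Supercoiled pHOT-1 plasmid incubated with topoisomerase II enzyme plus compound at 37 °C for 30 min, with 100 μM etoposide as positive control. Stopped with 10% SDS, then proteinase K for 15 min at 37 °C. Run on 1% agarose gel, stained with EtBr and viewed under UV.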

Mus musculus = assay: Toxicity in C57BL/6 mouse assessed as change in body weight at 2 mg/kg, ip administered daily for 9 days measured during compound dosing; format: organism-based; conditions: in vivo, 216 h
Method in brief: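 Female C57BL/6 mice, n=5/group, given 2 mg/kg ip daily in 5% DMSO vehicle, with a vehicle control group. Body weights recorded on set days over a 9-day study.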

B16-F10 = assay: Antitumor activity against mouse B16F10 cells implanted in C57BL/6 mouse assessed as reduction in lung metastasis at 2 mg/kg, ip administered daily for 1 to 14 days by microscopic method; format: functional, organism-based
Method in brief: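 Female C57BL/6 mice, 6–8 weeks old, injected via tail vein with 2x10^5 B16F10 cells on day 0. Dosing 2 mg/kg ip daily on days 1–14, in 5% DMSO vehicle, with a vehicle control group. Total black lung nodules counted under microscopy on day 14, n=11/group.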

Homo sapiens [3] = species on record: Homo sapiens; assay: Inhibition of topoisomerase 2 (unknown origin) assessed as DNA intercalation at 100 uM using supercoiled pHOT-1 DNA as substrate measured after 30 mins by agarose gel electrophoresis; method in brief: as §1

inhibition (Homo sapiens [2]) | inhibition (Homo sapiens [3]) | SMILES | IC50 [1] [µM] | Activity (Mus musculus) | Activity (B16-F10)
Active | Active | CN(C)CCN1C(=O)c2cccc3c(-c4nc5ccccc5s4)ccc(c23)C1=O | 4.5 | Non-Toxic | Active
Active |  | CN(C)CCN1C(=O)c2cccc3c(-c4nc5ccccc5o4)ccc(c23)C1=O | 7.8 | Non-Toxic | Active
 |  | CN(C)CCN1C(=O)c2cccc3cc(N)cc(c23)C1=O [AMONAFIDE] | 6.7 |  | 
